The test system of one assay is Calf thymus DNA. The assay can be described thus: Binding affinity to calf thymus DNA assessed as dissociation constant by fluorescence based analysis. In kind it is nucleic-acid assay, Bos taurus. A digest of the protocol: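 Fluorescence titration: compound at 20 μM in PBS pH 7.4, calf thymus DNA added in 10 μM steps until emission plateaued (~60 μM). Excitation 345 nm, emission 350–650 nm. KD obtained by fitting a one-site total saturation binding model (nonspecific binding proportional to ligand). Triplicate independent samples.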

Assay [1] in a line: Induction of ROS production in PBS at pH 7.4 at 1 uM irradiated with 480 nm 2.3 J/cm^2 light for 15 mins with 8 J/cm^2 UV irradiation for 5 mins by DCFH2-DA probe based analysis. In kind it is functional. Conditions: time 20.0 min.
A further assay relates to A549. Kind of assay: Selectivity index, ratio of CC50 for photocytotoxicity against human […] cells irradiated with 480 nm 2.3 J/cm^2 light to CC50 for photocytotoxicity against human A549 cells irradiated with 480 nm 2.3 J/cm^2 light and 8 J/cm^2 UV irradiation. In kind it is functional. Put shortly: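 Cells (MCF7, A549, HeLa) incubated 1 h with compound (BB probes 0–32 μM, Br-DAPI 0–64 μM) and washed once. Light arms: 480 nm (15 min, 2.3 J cm⁻²) with or without UV (5 min, 8.0 J cm⁻²), or UV only; dark controls unilluminated. Cells kept overnight in growth medium, then MTT read 24 h post-treatment. CC50 taken relative to untreated cells. n = 3.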

The test system of the next assay is MCF7. Kind of assay: Photocytotoxicity against human MCF7 cells cultured as 3D spheroids assessed as fold reduction in diameter of tumor spheroid size at 10 uM incubated for 1 hr followed by washout and irradiation with 480 nm 2.3 J/cm^2 light for 15 mins with 8 J/cm^2 UV irradiation for 5 mins and incubated overnight by cell viability imaging kit based assay.

Activity calls are given as the source filed them. The calls are words filed in the database; no cut-off is given here.

As usually defined, the Kd is the constant that tells how readily two partners part at equilibrium. As for `CC1=CC(C)=[N+]2C1=C(COC(=O)/N=C(\N)c1ccc3c(Br)c(-c4ccc(C(=N)N)cc4)[nH]c3c1)c1c(C)cc(C)n1[B-]2(C)C`, the Kd in the assay on Calf thymus DNA stood at 6 µM. The outcome (in assay [1]; in the assay on MCF7) was Active. In the assay on A549, the Ratio is recorded as 17.
